Source: PubChem BioAssay (several laboratories)
WT yeast gro inh: growth inhibition of WT yeast, mitochondrial fusion screen; 190,000 tested, 2.1% active; AID 1362; inhibition, % at 10 µM; mitochondrial fusion phenotypic screen, WT strain; in the data active = inhibition above about 58%; tested in S. cerevisiae
Diaph inh CS: inhibits diaphorase or chemically oxidizes, flagging diaphorase assay artifacts; 190,000 tested, 0.69% active; diaphorase resazurin-to-resorufin fluorescence, NADH, 16 min; bacterial (C. kluyveri) enzyme, not human; inhibition, % at 20 µM; AID 1217;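 active = primary screen inhibition at 20 µM above a set limit, cut at about 50% in these data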
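Benchmarks: positive control wells lacking NADH, neutral wells with DMSO only. System: bacterial diaphorase enzyme (C. kluyveri). Input: 0.14 U/mL diaphorase, enzyme working solution. Detection: resorufin fluorescence, excitation 544 nm, emission 590 nm. Times: 16-min room-temperature incubation before reading.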
Diaph act CS: activates diaphorase or chemically reduces, flagging diaphorase assay artifacts. Diaphorase/resazurin coupled assay, resorufin fluorescence, 16 min; stronger effect = higher value; 1 = vehicle wells, 0 = NADH-free wells. activation factor at 20 µM. 190,000 tested, 0.005% active;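 active = diaphorase activity raised at least twofold by the compound at 20 µM; inactive = activation factor below 2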
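Material: Clostridium kluyveri diaphorase, purified enzyme; Quantity: enzyme 0.07 U/mL final; Medium: HEPES pH 7.4 buffer with MgCl2 and Tween 20; Dosing: single compound dose of 20 µM, 1% DMSO final; Schedule: 16 min reaction at room temperature; Measured by: red resorufin fluorescence at 544/590 nm excitation/emission.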
Cl transport mod: KCC2 (human) Cl- transport modulation | Q9H2X9 | KCC2 cells, thallium flux FluoZin-2 fluorescence | B-score of Tl+ flux slope (higher = more flux/activation; lower = inhibition) at 10 µM | 190,000 tested, 2.2% active;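 active = thallium flux slope and its plate-corrected score both differing from the plate sample mean at a set confidence after two filtering rounds, in either direction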;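 also: slope of fluorescence scaled to starting intensity during 10 to 20 s after thallium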
ROMK mod: human ROMK K+ channel modulation, primary screen | B-score at 10 µM | Tet-inducible ROMK, thallium flux fluorescence; actives lie on both sides | P48048 | 130,000 tested, 2% active | AID 1918;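 active = signal ratio slope over the read window, or its plate-corrected B-score, at least 3 SD from the plate mean, either direction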;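 also: B-score of the F/F0 ratio slope over 7 to 12 s after thallium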
Lmaj promast: Leishmania major promastigote growth inhibition; Leishmania major promastigotes, resazurin fluorescence viability; inhibition, % at 10 µM; 200,000 tested, 9% active; in the data active = inhibition above about 50%;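 also: promastigotes grown with compound for 44 hours at 28 °C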
ROMK retest: retested hit modulating human ROMK potassium channel; normalized thallium flux (F/F0 slope) at 10 µM; shares compounds with ROMK mod; 3,000 tested, 54% active; ROMK thallium flux, fluorescence ratio; stronger effect = lower value;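 active = Flux at 10 µM at least 3 SD below or above vehicle control mean in one or both replicates; inconclusive = no clear call, values can overlap the other calls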
A number is an active result; n = inactive; u = inconclusive; x = no result given. Most compounds without a hit are left out; they make up all but 12% or so of the library.

SMILES	WT yeast gro inh	Diaph inh CS	Diaph act CS	Cl transport mod	ROMK mod	Lmaj promast	ROMK retest
COc1ccc2nc(NC(C)=O)sc2c1	n	n	n	n	x	n	x
Cc1ccc(SC(C)c2nc(-c3ccncc3)no2)cc1 (stereo not given)	n	n	n	n	-3.1	n	0.0665
COc1ccc(C(=O)Cn2nnc(-c3ccccc3NC(=O)C(F)(F)F)n2)cc1	n	n	n	n	1.99	n	n
Cc1cccc(-c2nc(CN3CCCC(C(=O)NC4CCCCC4)C3)c(C)o2)c1 (stereo not given)	n	n	n	x	-2.46	n	0.0664
Cc1ccc(C(=O)NCc2ccco2)cc1S(=O)(=O)Nc1cccc(C)c1C	n	n	n	n	n	n	x
O=C(O)c1ccc(CS(=O)(=O)c2cccc(C(F)(F)F)c2)o1	n	n	n	n	x	n	n
O=C(O)c1ccoc1CN1CCCCC1	n	n	n	x	1.69	n	n
COc1cc(CNC(C)(C)CO)cc(Br)c1OCc1ccc(Cl)cc1	n	n	n	n	-5.14	98.3	0.0564
COc1ccc(CNC(=O)C(C)OC(=O)c2cccn2C)cc1 (stereo not given)	n	n	n	n	n	n	x
COc1ccc2cc(C(c3nnnn3Cc3ccc(F)cc3)N3CCCCCC3)c(=O)[nH]c2c1 (stereo not given)	n	n	n	n	x	n	0.0557
CCc1nnc(NC(=O)C2CCN(c3nc(C)cc(C)n3)CC2)s1	n	n	n	x	2.17	n	n
O=c1oc2ccccc2c2c1ncn2CCN1CCOCC1	n	n	n	n	x	n	x
CNC(=S)N(Cc1ccccc1)Cc1cccnc1	x	x	x	n	-12	x	n
CCN(CC(=O)Nc1ccc(NC(C)=O)cc1)C(=O)COc1ccc(C(=O)c2ccccc2)cc1	n	n	n	n	n	n	x
CCC1(C)CC(CCN(Cc2ccco2)C(C)=O)(c2ccccc2)CCO1 (stereo not given)	n	n	n	n	n	n	x
Fc1ccccc1N1CCN(C(c2cccs2)c2nnnn2CCc2ccccc2)CC1 (stereo not given)	n	n	n	n	x	n	x
O=C(COc1ccccc1)Nc1nnc(-c2ccccc2)o1	n	n	n	n	x	n	x
CCC(C)c1cc(S(=O)(=O)N2CCOCC2)ccc1OC (stereo not given)	n	n	n	n	-3.7	n	u
CC(C)Cn1cnc2c(c(-c3ccccc3)c(-c3ccccc3)n2Cc2ccco2)c1=N	n	n	n	x	-4.34	100.3	0.044
CCCCCCCCn1c2c(c(=N)c3ccccc31)CCC2	n	x	x	n	-6.62	100.4	0.0389
Cc1ccc(NC(=O)CCC(=O)OCc2ccc(Br)cc2)cc1	n	n	n	n	n	n	x
CC(=O)OCC(OC(C)=O)C(OC(C)=O)C(OC(C)=O)C(=O)Nc1ccc(C)cc1 (stereo not given)	n	n	n	n	x	n	n
COC(=O)/C(=C\c1ccc(O)cc1)c1nc2ccccc2[nH]1	n	n	n	n	n	n	x
N=c1c2c(-c3ccccc3)c(-c3ccccc3)n(Cc3ccco3)c2ncn1CCCN1CCOCC1	n	n	n	n	-2.76	100.5	0.049
CCOC(=O)c1cnn(-c2ccccc2)c1NC(=O)CSc1nnc(-c2cccs2)n1CC	n	n	n	n	n	n	x
COC(=O)[C@@H]1C[C@@]2(O)[C@@H](O)[C@@H](O)[C@@H](O)C[C@H]2N1Cc1ccc(C(F)(F)F)cc1	x	x	x	n	x	x	n
Cc1noc(NS(=O)(=O)c2ccc(N/C=C\C(=O)c3ccc(F)cc3)cc2)c1C	n	n	n	n	3.89	n	n
N=C1/C(=C\c2coc3ccccc3c2=O)C(=O)N=C2SC=CN12	x	x	x	x	x	x	0.038
Cc1cccn2c(CNC3CCCc4ccccc43)c(C(=O)N3CCCCC3)nc12 (stereo not given)	n	n	n	n	-2.97	n	0.0609
CSC1=C(C#N)C(=O)NC(c2ccccc2O)S1 (stereo not given)	x	x	x	n	-4.16	x	0.0585
